Experimental data from different studies.
Lines come from different studies, so protocols differ.
Observed: metabolic stability
Species: rat

SMILES	system	setting	half-life
OCc1ccc(-c2nn(Cc3ccccn3)c3cccnc23)o1	liver microsomes	1 µM, pH 7.4	> 30 min
C=CCn1c(=O)c2cnc(Nc3ccc(N4CCN(C)CC4)cc3)nc2n1-c1ccc2c(n1)[C@@](O)(CC)CC2	hepatocytes	–	175 min
Cc1[nH]c(C)c(S(=O)(=O)Nc2ccc(C(F)(F)F)c(Cl)c2Cl)c1C(=O)N1CCC(F)(F)C1	liver microsomes	–	32 min
O=C1c2ccccc2C(=O)N1CCCN1CCN(C(c2ccc(F)cc2)c2ccc(F)cc2)CC1	liver microsomes	100 ng/mL	3.9 min
Cc1[nH]c(C)c(S(=O)(=O)Nc2ccc(C(F)(F)F)c(Cl)c2)c1C(=O)N(C)C	liver microsomes	–	5.7 min
NCc1ccc(-c2nn(Cc3ccccc3)c3ccccc23)o1	liver microsomes	1 µM, pH 7.4	> 30 min
N#Cc1ccc(C[C@H](Nc2nnc(-c3ccc(Br)cc3)s2)C(=O)N2CCc3ccccc32)cc1	liver microsomes	10 µM, pH 7.4	15 min
O=C1CCC(N2Cc3cc(C4CCN(Cc5ccccc5)CC4)ccc3C2=O)C(=O)N1 (centres unmarked)	liver microsomes	1 µM	> 60 min
N#Cc1ccc(C[C@H](Nc2ncc(-c3ccc(F)cc3)o2)C(=O)N2CCc3ccccc32)cc1	liver microsomes	10 µM, pH 7.4	43 min
COc1cnccc1Cn1nc(-c2ccc(CO)o2)c2ccccc21	liver microsomes	1 µM, pH 7.4	7 min
N#Cc1ccc(C[C@H](Nc2nnc(-c3ccc(Br)cc3)o2)C(=O)N2CCc3ccccc32)cc1	liver microsomes	10 µM, pH 7.4	27 min
OCc1ccc(-c2nn(Cc3ccncc3)c3ccccc23)o1	liver microsomes	1 µM, pH 7.4	12 min
N#Cc1ccc(C[C@H](Nc2c(Nc3ccc(F)cc3)c(=O)c2=O)C(=O)N2CCc3ccccc32)cc1	liver microsomes	10 µM, pH 7.4	20 min
COc1ccc(Cn2cc(CO[C@@H]3O[C@H]4[C@H](OC[C@H]4O)[C@H]3O)nn2)cc1	liver microsomes	–	120 min
